# Measured values reported in paper PMC2217063 (The Journal of General Physiology, 1997).
# Several values for one entry are separate records, joined by “and”; a condition that tells them apart may be missing. Equal values may be shown once. Read-outs that look alike come from different tables or passages of the source.
# What was measured:
# Na,K-ATPase [1] = target: T1, Na,K-ATPase (Canis lupus familiaris, UniProt P50997); assay type: biochemical, dog
# Na,K-ATPase [2] = settings: 0°C, different method; ref Klodos and Nørby, 1987; cited from earlier work
# Na,K-ATPase [3] = target: T1, Na,K-ATPase; assay: K- and ADP-chases of the phosphointermediate; assay type: biochemical, dog; settings: for ratio of interconversion rate constants, k12/k21: twin 2-pool model
# Na,K-ATPase [4] = target: T1, Na,K-ATPase; assay: Na-ATPase activity and rate constant of blank chase at 4, 17 and 27°C; assay type: biochemical, dog; settings: both Na-ATPase activity and rate constant of blank chase
# Method in brief: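 Na-ATPase measured without K+ in imidazole MOPS with Na3EGTA and NaNO3 at 40 or 400 mM, started with ATP, 4 mM final. Rate constant taken from the blank chase: decay of [γ-32P]phosphoenzyme after labelling stops, with a chase lacking ADP and K+. Both run at 4, 17 and 27°C.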
# Na,K-ATPase [5] = target: T1, Na,K-ATPase; assay: Na,K-ATPase activity at 37°C with different anions; assay type: biochemical, dog; settings: 400 mM vs 40 mM
# Method in brief: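 Enzyme purified from outer-medulla microsomes. […] Salts: 40 mM Na+/8 mM K+/3.5 mM Mg2+ or 400 mM Na+/80 mM K+/10 mM Mg2+. Preincubated 20 min at 37°C; started with ATP, 4 mM final.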
# [6] = 45 mM Na^+, replacement cation to a sum of 500 mM, nitrate, 4°C, prep. A
# [7] = 200 mM Na^+, replacement cation to a sum of 500 mM, nitrate, 4°C, prep. B
# [8] = 500 mM Na^+, no replacement cation, nitrate, 4°C, enzyme prep. A
structure (smiles),measurement,setting,value
"CCN(CC)CC [Et3N^+, triethylamine]",E1P (amount of K-resistant E1P),"Na,K-ATPase [1]; [6]",68%
same,E1P (amount of K-resistant E1P),"Na,K-ATPase [1]; [7]",56%
"Nc1ncnc2c1ncn2[C@@H]1O[C@H](COP(=O)(O)OP(=O)(O)OP(=O)(O)O)[C@@H](O)[C@H]1O [ATP, reference compound]","k(off), rate constant of dissociation of ATP from ATP·E1","Na,K-ATPase [1]; [8]",1.1 ± 0.10 s⁻¹ and 1.3 ± 0.20 s⁻¹
same,"k off, rate constant of dissociation of ATP, range over all media of Table III","Na,K-ATPase [1]; 45-500 mM Na^+, 4°C, no correlation with [Na^+]",0.7 to 1.9 s⁻¹
same,rate constant of dissociation of ATP,"Na,K-ATPase [2]",1.5 to 3.5 s⁻¹
[Na+] [Na^+],K(internal) = [ADP·E1P]/[ATP·E1],"Na,K-ATPase [1]; 45 mM Na^+",~2
same,K int in 45 mM Na^+ relative to 200 mM Na^+ in each medium,"Na,K-ATPase [1]; 45 mM vs 200 mM Na^+",2.1–2.5 fold
same,K int = [ADP·E1P]/[ATP·E1],"Na,K-ATPase [1]; 200 mM Na^+",0.5–1.4
same,K int = [ADP·E1P]/[ATP·E1],"Na,K-ATPase [1]; 500 mM Na^+",0.1–0.3
same,K(internal) = [ADP·E1P]/[ATP·E1],"Na,K-ATPase [1]; 500 mM Na^+",~0.2
same,E1P (amount of K-resistant E1P),"Na,K-ATPase [1]; [8]",95%
same,effect on interconversion rate constants,"Na,K-ATPase [3]; 240 mM NaNO3 vs 30 mM NaNO3 plus 210 mM TrisNO3, 4°C",not affected significantly
[Cl-].[Na+] [NaCl],"ratio of interconversion rate constants, k12/k21","Na,K-ATPase [3]; 160 mM NaCl, 4°C",> 5
same,"ratio of interconversion rate constants, k12/k21","Na,K-ATPase [3]; 600 mM NaCl, 4°C",0.25
O=[N+]([O-])[O-].[Na+] [NaNO3],effect on rate constant of dephosphorylation in a blank chase,"Na,K-ATPase [3]; 4°C, concentration increased from 40 to 400 mM",inhibited dephosphorylation
same,activation energy (ΔH) in 400 mM relative to 40 mM NaNO3,"Na,K-ATPase [4]",1.3 fold
Cl [chloride],"effect on Na,K-ATPase activity of increasing the salt concentration to 400 mM","Na,K-ATPase [5]",no effect
"CNC[C@H](O)[C@@H](O)[C@H](O)[C@H](O)CO [NMG^+, N-methylglucamine]",E1P (amount of K-resistant E1P),"Na,K-ATPase [1]; 45 mM Na^+, replacement cation to a sum of 500 mM, nitrate, 4°C, prep. C",80%
same,E1P (amount of K-resistant E1P),"Na,K-ATPase [1]; 200 mM Na^+, replacement cation to a sum of 500 mM, nitrate, 4°C, prep. C",79%
O=[N+]([O-])O [nitrate],amount of E1P in nitrate relative to acetate,"Na,K-ATPase [3]; 30 mM Na^+, 250 mM Lys^+",sevenfold larger
same,initial amount of E1P,"Na,K-ATPase [3]; 280 mM anion, 30 mM Na^+, 250 mM lysine^+, 4°C, 2-pool model",36%
CC(=O)O [acetate],"effect on Na,K-ATPase activity of increasing the salt concentration to 400 mM","Na,K-ATPase [5]",no effect
"N=C(N)NCCC[C@H](N)C(=O)O [Arg^+, arginine^+]",E1P (amount of K-resistant E1P),"Na,K-ATPase [1]; [6]",97%
same,E1P (amount of K-resistant E1P),"Na,K-ATPase [1]; [7]",97%
